Test system: MS2 coat protein
Assay: apparent Kd, MS2 coat protein; higher = weaker binding; RNA-MaP array; FMN 200 µM where present
Method in brief: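 Green signal was scaled to red-channel RNA signal and control-cluster median Fmax, and the apparent Kd was taken as the median of filtered per-cluster binding-curve fits. The binding series used SNAP-549-labelled MS2 coat protein from 0.7 or 1.5 nM, doubling to 3 µM, on designs transcribed by stalled E. coli RNA polymerase on Illumina sequencing-chip clusters. Each series ran without and then with constant ligand in 100 mM Tris-HCl pH 7.5, 80 mM KCl, 4 mM MgCl2, BSA, DTT, yeast tRNA and Tween-20.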

[1] = ligand present: flavin mononucleotide, designed as: OFF switch for flavin mononucleotide
[2] = designed as: OFF switch for flavin mononucleotide, no ligand
[3] = designed as: ON switch for flavin mononucleotide, no ligand
[4] = ligand present: flavin mononucleotide, designed as: ON switch for flavin mononucleotide

Row | Sequence | apparent Kd [1] | apparent Kd [2] | apparent Kd [3] | apparent Kd [4]
1 | CCUCGCUGUUAGAAGGCACCUUCGGCUUUGGCUUUUGGAGUUGGGCGAUGGUGAGGAUAUAACAUGAGGAUCACCCAUGUUCAA | 65.1 nM |  |  | 
2 | AAUUAUAUACAGAAGGAGUUAUAUUAAGUAUUACUAGGAUAUGUUCACAUGAGGAUCACCCAUGUCAUAUUGGGAUUUAUUUUU | 21.6 nM | 17 nM |  | 
3 | ACCAUUUACUAGUUUUCUAUACAUGAGGAUCACCCAUGUUUUUAGGAUAUCAGCGUGAAACACGCUGAGAAGGAAGAACAAUCG | 24.6 nM | 19.1 nM |  | 
4 | CAAUUUAUAACAGGAUAUGUAAUUCAAUAGAAAAUAGAAGGGUUUUAUACAUGAGGAUCACCCAUGUCAUGUAUCAUAAUUACC | 122 nM | 143 nM |  | 
5 | AACAUGAGGAUCACCCAUGUCCCACCAGAAGGCUGGCGGUCAUGGGAAAGGCCACGACAAAUAACAGAGGAUAUGGUGAAUGCA |  |  | 168 nM | 33.2 nM
6 | UGUCCAUAGCAGAAGGCACAUCCACAAAAUAAAACAUGAGGAUCACCCAUGUGAGGAUAUGCUAUGGACUAAGAGCGAAAGCUC | 21.8 nM | 5.44 nM |  | 
7 | AACGAGCAAGAUUAUUAUGAAUAAACAUGAGGAUCACCCAUGUAGGAUAUGCAGUGGAAUACACUGCAGAAGGACAAAAGCUCG | 12.9 nM | 6.49 nM |  | 
8 | AUCCGGCGUGUAGGAUAUGGAAAAGAUUAGGAUCCAGAAGGACAUGAGGAUCACCCAUGUACAUGUAAACAGUCAUCACCGGAA | 49.6 nM | 34.1 nM |  | 
9 | GUUUGACAUGAGGAUCACCCAUGUAAGGAUAUACGAGUAGCUGCUAGGUAGUUAGUAUGUAGAAGGUGCGUGUU | 62.6 nM | 65.7 nM |  | 
10 | GGACAUUUACAGAAGGGCAAAUUUUUUAUUGAAUAUUUAGUUCUGUUUUGCAGGAUAUGUUUUACAUGAGGAUCACCCAUGUCC |  |  | 79.9 nM | 30.6 nM
11 | GAUCCACAUGAGGAUCACCCAUGUGAGGAUAUGAUACUAUGUACUUCGGUACAUAGUAUCAGAAGGCACGGAUC | 31.6 nM | 27.1 nM |  | 
12 | UAAAUCUAGUAAGGAUAUACACGAGAUUCAAGUGUAGAAGGUACUUACAUGAGGAUCACCCAUGUAUACAUGGAUAAUAGAUAU |  |  | 234 nM | 109 nM
13 | UGAACCCAUGUUAGGAUAUCAGGCCGAGGAAGUUCUGAGAAGGGACAUGAGGAUCACCCAUGUAUAAAAGAAAC | 41.8 nM | 70.6 nM |  | 
14 | GGACGACACAUUAACAUGAGGAUCACCCAUGUCUCUUGACAUGAGGAUAUGGAUCCUAAUUGGAUCCAGAAGGCAUGGUCGUCC |  |  | 1130 nM | 93.5 nM
15 | AAGUAGUGUGUGAGGAUAUUGGUGGAAUGACAUAUUAAGAAGGCACAUGAGGAUCACCCAUGUGGGUUGUCACG | 120 nM | 49.2 nM |  | 
16 | AUAUUAUUGAUCCAUUUUUUCAACAUGAGGAUCACCCAUGUGCAGGAUAUCGUGUGUUUUAUCAACGAGAAGGGCAAAUUCAUU | 215 nM | 94.2 nM |  | 
17 | GGAUAGGACAGAGGAUAUACGUGCUAGAGAUACUAGCAAAAUUUCCUCACAUGAGGAUCACCCAUGUAGAAGGCUGUCCUAUCG | 954 nM | 46 nM |  | 
18 | GUCCUCUCUGAGGAUAUUAUCCGGUCCGAUUGAUAAGAAGGCAGUACAUGAGGAUCACCCAUGUGGGUCGUCUG | 111 nM | 37.4 nM |  | 
19 | GCCUUACUGGUCAGGAUAUACAUUUGUUACUCUUUGUAGAAGGGACAUGAGGAUCACCCAUGUACAUUACAUUC | 27.2 nM | 20.8 nM |  | 
20 | AAUAAUUAGUAAGGAUAUACUAGCGAUUAGCUUGUAGAAGGUACAGUCUUAUGUAUAACAAAUUAACAUGAGGAUCACCCAUGU |  |  | 10.2 nM | 7.39 nM
21 | GGUACUCAAAGAGUACAAGGUCGAACAUGAGGAUCACCCAUGUAGGAUAUGCUAAGCAAGAAGUAGCAGAAGGACAUGUGCAGC | 59.5 nM | 17.7 nM |  | 

Row | Sequence | apparent Kd [1] | apparent Kd [2] | apparent Kd [3] | apparent Kd [4]
22 | GCUGCAUAGGCAGGAUAUGCAAACAUGAGAUGAAAAUACAUCUCAUGUACAUGAGGAUCACCCAUGUAGAAGGGCCUGUGCAGU | 15.5 nM | 14.9 nM |  | 
23 | GCGUUGUACGAGAAGGCCAAUACAUGAGGAUCACCCAUGUUAAGUUGUUUUGGAGGAUAUCGAUCAUCUACAAUAAUGCAACGC | 6.03 nM | 6.74 nM |  | 
24 | UGGAUCAAUACAGGAUAUGGUGACGCACAUGAGGAUCACCCAUGUCCGCAGCGUGCUAAGCACGCCCAGAAGGGUAUUAAUUCG |  |  | 885 nM | 90 nM
25 | UCUGCUCGAGGAUAUACAUGAGGAUCACCCAUGUAUCCCUGUAGCAUGGCCUCAGGAUGUAGAAGGCGACGCUA | 16.8 nM | 14.9 nM |  | 
26 | CUCAUGUCAGGAUAUCAGUAGUAAAAAAAAAAAAUUACUACUGAGAAGGGACAUGAGGAUCACCCAUGUCACUU | 28.7 nM | 27.1 nM |  | 
27 | GUAGCUAUCGGAGGAUAUCCAUACCGGAAACGGACAUGAGGAUCACCCAUGUGGCGAAAGCCUUGGGAGAAGGCCGAUAGCUAC |  |  | 5.06 nM | 3.36 nM
28 | GGGUACAUCGGAGGAUAUCAUGUAAAUACAUGAGGAUCACCCAUGUCGAUGGAGACAUCGGAGAUUGAGAAGGCCGAUGCACCG |  |  | 203 nM | 8.97 nM
29 | CAUCUGUGAGGAUAUGGUGAGUAGUGCCUGAGCGCUGCUCACCAGAAGGCACAUGAGGAUCACCCAUGUAUGAC | 188 nM | 48.4 nM |  | 
30 | ACAUUUAAUACAGGAUAUGUUAGUAUACAGUUGAUUGGUUAUUACAUUAUAACAGAAGGGUAGAACAUGAGGAUCACCCAUGUA |  |  | 153 nM | 73.2 nM
31 | CUAGCAUACCGAGGAUAUUCAUAUAAUAAAUAAACAUGAGGAUCACCCAUGUGGCGAAAGCCUAGGGAGAAGGCGGAAUGCUAA |  |  | 185 nM | 24.8 nM
32 | UGGUACUAGGGAGGAUAUGGGAAGAUACAUGAGGAUCACCCAUGUUUAAGAAUGCCGAGAGGCCACUAGAAGGCCCUAGUACCU |  |  | 244 nM | 12.4 nM
33 | AAGUCAGCAGGAUAUGCGAUGGUGUGCUAGGUAGCUUGCCCACAUGAGGAUCACCCAUGUAGAAGGGCUGGCUA | 12.1 nM | 13.2 nM |  | 
34 | CGGUUGCGCUCCUAUGGUUUGAACAUGAGGAUCACCCAUGUACAGGAUAUAGUAAGAACGCCUUACUAGAAGGGUACGUUCUCG | 22 nM | 18.9 nM |  | 
35 | AAUUUAAUACAUGAGGAUCACCCAUGUAAUACUUGUAAGAUCAAGGAUAUCAGCUCGAAUAGAGCUGAGAAGGUGAUCACAUGU |  |  | 75.9 nM | 227 nM
36 | UUAUAUAGUGUGAGGAUAUGCUGGUCCUUGGAUCAGCAGAAGGCACAUGAGGAUCACCCAUGUAAUAUAUUAUU | 156 nM | 67.1 nM |  | 
37 | CAGCCCUGAGGAUAUCCACCCUCGUACAUGAGGAUCACCCAUGUUUCCCUCUGGGCUUUCGGAGAAGGCAGGUAUC | 77.3 nM | 78.6 nM |  | 
38 | GGUGCGUAUGUGAGGAUAUGCUGGUCCUUGGCUCGGCAGAAGGCACAUGAGGAUCACCCAUGUGGUGUCGUACU | 46 nM | 130 nM |  | 
39 | UUUAUAUAGUAAGGAUAUGUAUUAUUUUUGUCAACAGAAGGUACUGACAUGAGGAUCACCCAUGUUUUAGUGUGGGCAUGUAGU | 283 nM | 219 nM |  | 
40 | AAAAAACAUGAGGAUCACCCAUGUAAAAAAAUGGGAGGAUAUCUGAAUUAAUUAAAUUAAGGAGAAGGCCUAAAAA |  |  | 239 nM | 31.9 nM
41 | CGAUAGGACAGAGGAUAUACACAUGAGGAUCACCCAUGUGAUUACAACGCUUAAGCUCCAAACAUGUAGAAGGCUGUCCUAUCG | 27.9 nM | 21.7 nM |  | 
42 | UUGGACGUCGUAGGAUAUGUAGGAUAUUCAUACAUGAGGAUCACCCAUGUUGACAUGGAAGAAGGACAGAAGGACGAUGUCCAU |  |  | 8.63 nM | 4.56 nM

Source: the EternaBench riboswitch data
